# Legend:
# [1] = AUC in Han/Wistar rat at 3 mg/kg, po; assay type: ADME, organism-based; parameters: dose 3 mg/kg, route oral; settings: plasma
# Method in brief: (§1)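 Han-Wistar rats received a single oral dose of 3 mg/kg. Plasma Cmax is reported in ng/mL and AUC in ng h/mL.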
# [2] = Distribution coefficient, log D of the compound; assay type: physicochemical; settings: octanol/water
# Method in brief: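 logD was determined experimentally at pH 7.4.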
# [3] = Cmax in Han/Wistar rat at 3 mg/kg, po; assay type: ADME, organism-based; parameters: dose 3 mg/kg, route oral; settings: in vivo; method in brief: as §1
AUC [1],logD [2],Cmax [3],Structure (SMILES)
591 ng·h/mL,3.57,139 ng/mL,CCn1nc(C)c(-c2ccc3c(c2)N(c2nc4c(s2)C(=O)NC(C)(C)C4)CCO3)c1C
–,2.74,–,COc1ccc(Nc2ccc3c(c2)N(c2nc4c(s2)C(=O)NC(C)(C)C4)CCO3)nn1
–,0.22,–,COc1ccc(-c2ccc3c(c2)N(c2nc4c(s2)C(=O)NC(C)(C)C4)CCO3)nn1
–,3.23,–,Cc1nn(C)c(C)c1-c1ccc2c(c1)N(c1nc3c(s1)C(=O)NC(C)(C)C3)CCO2
–,1.76,–,CN1CCN(c2ccc(Nc3ccc4c(c3)N(c3nc5c(s3)C(=O)NC(C)(C)C5)CCO4)nn2)CC1
78 ng·h/mL,1.94,14 ng/mL,CC1(C)Cc2nc(N3CCOc4ccc(-c5ccc(N)nn5)cc43)sc2C(=O)N1
–,2.61,–,CN(C)c1ccc(-c2ccc3c(c2)N(c2nc4c(s2)C(=O)NC(C)(C)C4)CCO3)nn1
–,2.45,–,CC1(C)Cc2nc(N3CCOc4ccc(-c5ccc(N6CCNCC6)nn5)cc43)sc2C(=O)N1
–,3,–,Cc1nn(C)cc1-c1ccc2c(c1)N(c1nc3c(s1)C(=O)NC(C)(C)C3)CCO2
–,3.04,–,Cc1n[nH]c(C)c1-c1ccc2c(c1)N(c1nc3c(s1)C(=O)NC(C)(C)C3)CCO2
–,1.97,–,Cc1cc(C)c(Nc2ccc3c(c2)N(c2nc4c(s2)C(=O)NC(C)(C)C4)CCO3)nn1
–,1.16,–,CC1(C)Cc2nc(N3CCOc4ccc(-c5cnn(CCN)c5)cc43)sc2C(=O)N1
–,3.72,–,CC1(C)Cc2nc(N3CCOc4ccc(Nc5ccc(-c6ccccc6)nn5)cc43)sc2C(=O)N1
–,1.98,–,Cn1ncc(-c2ccc3c(c2)N(c2nc4c(s2)C(=O)NC(C)(C)C4)CCO3)c1N
1000 ng·h/mL,2.74,195 ng/mL,CC(C)(O)Cn1cc(-c2ccc3c(c2)N(c2nc4c(s2)C(=O)NC(C)(C)C4)CCO3)cn1
495 ng·h/mL,2.19,159 ng/mL,COCC(O)Cn1cc(-c2ccc3c(c2)N(c2nc4c(s2)C(=O)NC(C)(C)C4)CCO3)cn1 (stereo unspecified)
–,2.73,–,CCn1cc(-c2ccc3c(c2)N(c2nc4c(s2)C(=O)NC(C)(C)C4)CCO3)cn1
–,2.94,–,CC1(C)Cc2nc(N3CCOc4ccc(-c5cnn(Cc6cccnc6)c5)cc43)sc2C(=O)N1
–,2.3,–,Cc1nn(CC(C)(C)O)c(C)c1-c1ccc2c(c1)N(c1nc3c(s1)C(=O)NC(C)(C)C3)CCO2
–,2.68,–,CC1(C)Cc2nc(N3CCOc4ccc(-c5cn[nH]c5)cc43)sc2C(=O)N1
807 ng·h/mL,–,187 ng/mL,COC[C@H](O)Cn1cc(-c2ccc3c(c2)N(c2nc4c(s2)C(=O)NC(C)(C)C4)CCO3)cn1
–,0.38,–,Cc1nn(CCCN)cc1-c1ccc2c(c1)N(c1nc3c(s1)C(=O)NC(C)(C)C3)CCO2
–,2.63,–,Cn1cc(-c2ccc3c(c2)N(c2nc4c(s2)C(=O)NC(C)(C)C4)CCO3)cn1
–,0.6,–,CC1(C)Cc2nc(N3CCOc4ccc(Nc5ccc(N6CCNCC6)nn5)cc43)sc2C(=O)N1
455 ng·h/mL,3.91,103 ng/mL,CC1(C)Cc2nc(N3CCOc4ccc(-c5cnn(Cc6ccccc6)c5)cc43)sc2C(=O)N1
–,1.75,–,CN1CCN(c2ccc(-c3ccc4c(c3)N(c3nc5c(s3)C(=O)NC(C)(C)C5)CCO4)nn2)CC1
–,2.32,–,Cc1ccc(-c2ccc3c(c2)N(c2nc4c(s2)C(=O)NC(C)(C)C4)CCO3)nn1
345 ng·h/mL,2.39,105 ng/mL,Cc1ccc(Nc2ccc3c(c2)N(c2nc4c(s2)C(=O)NC(C)(C)C4)CCO3)nn1
